The source made the active and inactive calls.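 Rule for the calls, unless noted: active = viability at or under a set limit in both replicates, limit being median viability minus 3 SD (cut at about 48% in these data, passing the limit was not always enough); inconclusive = at or under the limit in just one replicate; inactive = at or above the limit in both replicates.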
Tests used:
[1] = Her2 expression decrease, cell viability multiplex – SKBR3 breast tumor cells, AlphaScreen, ATP viability, primary screen (AID 461;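 active = Her2 level under about 52% in both replicate screens, with viability over 70% of control, limit read from the data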;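 for Her2 level: lower value means less Her2 protein in the cells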;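 for viability: percent of carrier control wells set as 100% viability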); conditions: SKBR3 Her2 protein level, 18-24 h, measured here: SKBR3 viability, ATP luminescence, at 10 µM
[2] = target: Receptor tyrosine-protein kinase erbB-2 (Homo sapiens) (UniProt P04626); assay: as above; conditions: 18-24 h, at 10 µM, stronger effect = lower value
Chain of Receptor tyrosine-protein kinase erbB-2 (Homo sapiens) (P04626 whole entry, looked up): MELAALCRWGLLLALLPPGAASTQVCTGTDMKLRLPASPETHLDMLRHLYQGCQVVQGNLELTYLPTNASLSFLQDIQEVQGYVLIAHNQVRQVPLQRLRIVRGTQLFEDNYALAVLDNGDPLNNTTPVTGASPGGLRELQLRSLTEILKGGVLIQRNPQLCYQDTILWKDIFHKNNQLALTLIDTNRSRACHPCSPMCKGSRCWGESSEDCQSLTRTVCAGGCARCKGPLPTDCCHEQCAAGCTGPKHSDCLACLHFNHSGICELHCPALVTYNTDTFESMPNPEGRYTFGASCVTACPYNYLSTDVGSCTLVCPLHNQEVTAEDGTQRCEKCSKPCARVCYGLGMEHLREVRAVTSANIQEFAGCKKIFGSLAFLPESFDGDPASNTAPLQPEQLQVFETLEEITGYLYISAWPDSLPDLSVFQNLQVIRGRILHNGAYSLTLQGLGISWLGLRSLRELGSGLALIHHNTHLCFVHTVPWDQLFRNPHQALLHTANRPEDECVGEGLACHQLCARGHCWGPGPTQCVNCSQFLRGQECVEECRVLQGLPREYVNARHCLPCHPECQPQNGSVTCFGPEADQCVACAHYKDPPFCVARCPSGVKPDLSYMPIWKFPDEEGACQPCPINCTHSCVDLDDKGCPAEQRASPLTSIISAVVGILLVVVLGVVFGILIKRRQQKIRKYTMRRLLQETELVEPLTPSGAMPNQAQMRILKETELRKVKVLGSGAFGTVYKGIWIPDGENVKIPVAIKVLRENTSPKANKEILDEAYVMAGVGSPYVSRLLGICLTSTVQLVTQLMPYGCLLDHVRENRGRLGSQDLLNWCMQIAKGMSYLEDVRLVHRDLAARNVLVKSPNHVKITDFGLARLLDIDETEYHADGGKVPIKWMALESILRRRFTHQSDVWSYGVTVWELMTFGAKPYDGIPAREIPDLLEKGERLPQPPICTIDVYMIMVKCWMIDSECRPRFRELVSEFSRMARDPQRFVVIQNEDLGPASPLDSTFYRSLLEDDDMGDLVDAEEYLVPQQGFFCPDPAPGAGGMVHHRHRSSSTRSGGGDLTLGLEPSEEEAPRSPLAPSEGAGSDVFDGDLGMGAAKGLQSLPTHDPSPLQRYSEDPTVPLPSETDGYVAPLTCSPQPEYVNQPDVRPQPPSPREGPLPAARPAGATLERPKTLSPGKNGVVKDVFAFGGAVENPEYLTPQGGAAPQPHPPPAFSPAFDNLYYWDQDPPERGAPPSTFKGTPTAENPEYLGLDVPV

[3] = reduced viability of SK-BR-3 breast cancer cells – cell-based, 24 h, human, pilot screen (AID 572;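 active = viability at or below 10% of carrier control in both of two separate runs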;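 note: compound exposure lasted between 18 and 24 h rather than exactly 24 h; 100% = carrier-treated control wells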); conditions: SK-BR-3 viability, CellTiter-Glo luminescence, at 10 µM, stronger effect = lower value
[4] = HUVEC growth inhibition – cell-based, human, primary screen (AID 575;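 active = viability at or below 30% in both replicate assays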;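 note: 100% = median of untreated cell wells with 0.1% DMSO on each plate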); conditions: HUVEC proliferation, CellTiter-Glo luminescence, 72 h; at 10 µM; stronger effect = lower value
Summary of the method: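 Test system: primary human umbilical vein endothelial cells. Quantity: 1250 cells/well. Compound: single 10 µM dose, 0.1% DMSO, from 5x medium stock. Timing: 72 h treatment at 37 °C. Detection: ATP-based CellTiter-Glo luminescent read. Benchmarks: vehicle and MePR control wells. Format: 384-well plates coated with collagen.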

[5] = H69AR cell proliferation blockers – human, duplicate replicates, primary screen (AID 580); conditions: H69AR lung tumor cells viability, ATP luminescence, 72 h; at 10 µM; stronger effect = lower value;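 note: 100% = mean luminescence of untreated wells and 0% = no signal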
[6] = MRP1 drug-resistance reversers in H69AR cells – cell-based, doxorubicin co-treatment, pilot screen (AID 601;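 active = viability loss from added drug above about 55%, and viability with drug at most 40%, in both replicates, limit read from the data, passing the limit was not always enough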); conditions: CellTiter-Glo, 72 h, at 10 µM; for differential viability (reversal): stronger effect = higher value
[7] = yeast transport mutant growth inhibition pilot in 384-well plates, post-Golgi transport modulator project (AID 636; in the data active = inhibition above about 31%); conditions: absorbance 615 nm, about 18 h, stronger effect = higher value
[8] = growth suppression of yeast trafficking mutant, preliminary HTS, modulators of trafficking downstream of Golgi apparatus project, 1536-format plate, OD 615 nm (AID 637; in the data active = inhibition above about 30%); conditions: yeast transport mutant growth, absorbance 615 nm, 18 h; stronger effect = higher value
[9] = H69AR cells + 2 uM doxorubicin, measured here: viability with 2 uM doxorubicin, stronger effect = lower value
[10] = H69AR cells, compound alone cytotoxicity

| Compound | viability [1] [%] | Her2 level [2] | viability [3] | viability [4] | viability [5] | differential viability (reversal) ([6]; H69AR cells + 2 uM doxorubicin) | viability [6, 9] [%] | viability [6, 10] [%] | inhibition [7] | inhibition [8] |
| --- | --- | --- | --- | --- | --- | --- | --- | --- | --- | --- |
| O=C(CSc1ncnc2c1oc1ccccc12)Nc1ccccc1F | 96.5 | 101% (inactive) | 96.5% (inactive) | 72% (inactive) | 90.5% (inactive) | 7.33% (inactive) | 83.1 | 90.5 | -2.27% (inactive) | -1.33% (inactive) |
| Cc1cccc(NC(=O)COc2ccc(Br)cc2)n1 | 126 | 110% (inactive) | 126% (inactive) | 90.5% (inactive) | 99.4% (inactive) | 6.92% (inactive) | 92.4 | 99.4 | -5.19% (inactive) | 11% (inactive) |
| Fc1ccc(Cn2nnc(-c3ccc(CN4CCOCC4)cc3)n2)cc1 | 88 | 122% (inactive) | 88% (inactive) | 108% (inactive) | 103% (inactive) | 6.81% (inactive) | 96.3 | 103 | 84.7% (active) | 43% (active) |
| CC(C)CCNc1cc(=O)n(C)c(=O)n1C | 83.5 | 120% (inactive) | 83.5% (inactive) | 91% (inactive) | 88.2% (inactive) | -0.405% (inactive) | 88.6 | 88.2 | -1.3% (inactive) | 20.3% (inactive) |
| CN(C)S(=O)(=O)c1ccc(S(=O)(=O)Nc2ccc3c(c2)oc2ccccc23)cc1 | 79.5 | 97% (inactive) | 79.5% (inactive) | 59.2% (inactive) | 73.2% (inactive) | -2.9% (inactive) | 76.1 | 73.2 | 2.11% (inactive) | -3.64% (inactive) |
| CCOC(=O)CSc1nc2c(c(-c3ccc(C)o3)c1C#N)CCCC2 | 89.5 | 88.5% (inactive) | 89.5% (inactive) | 65.8% (inactive) | 73.8% (inactive) | 6.76% (inactive) | 67 | 73.8 | 0.26% (inactive) | -2.46% (inactive) |
| O=C(O)C1C2CCC(O2)C1C(=O)NCCC1=CCCCC1 (stereo not given) | 78.5 | 118% (inactive) | 78.5% (inactive) | 34.2% (inactive) | 57.8% (inactive) | -9.07% (inactive) | 66.8 | 57.8 | 0% (inactive) | 0.5% (inactive) |
| Cc1c(CCC#N)c(N2CCN(C3CCCCC3)CC2)n2c(nc3ccccc32)c1C#N | 88 | 83.5% (inactive) | 88% (inactive) | 74.7% (inactive) | 32.5% (active) | 10.4% (inactive) | 22.1 | 32.5 | -5.48% (inactive) | -0.16% (inactive) |
| C=CCOc1ccc(C2C(C(=O)c3ccco3)=C(O)C(=O)N2Cc2cccnc2)cc1 (stereo not given) | 108 | 89.5% (inactive) | 108% (inactive) | 119% (inactive) | 90.9% (inactive) | 2.87% (inactive) | 88 | 90.9 | -1.71% (inactive) | 8.69% (inactive) |
| COC(=O)c1cc(OC)c(OCc2cc(C(=O)OC)oc2C)c(OC)c1 | 95 | 89.5% (inactive) | 95% (inactive) | 107% (inactive) | 90.7% (inactive) | 1.03% (inactive) | 89.7 | 90.7 | -9.32% (inactive) | 1.8% (inactive) |
| COCCNC(=O)Cn1nc(C(F)(F)F)c(Br)c1C | 118 | 104% (inactive) | 118% (inactive) | 90.4% (inactive) | 108% (inactive) | 15.8% (inactive) | 92.5 | 108 | -4.27% (inactive) | -0.81% (inactive) |
| CC(C)OC(=O)C(CC(=O)O)NCc1ccccc1 (stereo not given) | 98 | 91.5% (inactive) | 98% (inactive) | 97.5% (inactive) | 91.6% (inactive) | 3.69% (inactive) | 88 | 91.6 | -2.63% (inactive) | -1.29% (inactive) |
| COc1cccc(OC)c1OCCN1CCN(C(=O)c2ccco2)CC1 | 86.5 | 88.5% (inactive) | 86.5% (inactive) | 107% (inactive) | 95.8% (inactive) | 10.7% (inactive) | 85 | 95.8 | -6.85% (inactive) | -4.92% (inactive) |
| CC(C)N(C(=O)CSc1nnc(NC(=O)C2CCC2)s1)C(C)C | 82.5 | 90.5% (inactive) | 82.5% (inactive) | 90.4% (inactive) | 92.9% (inactive) | 3.82% (inactive) | 89 | 92.9 | -1.47% (inactive) | -2.42% (inactive) |
